From ChEMBL document CHEMBL2146382, “Cytotoxic and antineoplastic activity of timosaponin A-III for human colon cancer cells” (J Nat Prod, 2011)
pIC50: −log10 of the molar value. Calls of active or inactive are those of the source. The rule behind the calls is not given here.

How the values were obtained:
[1] = tested on: HCT-15; assay: Cell cycle arrest in human HCT15 cells assessed as accumulation at S phase at 10 uM after 24 hrs using propidium-iodide staining by flow-cytometry (reference value: 34.1 %); format: functional
[2] = tested on: HCT-15; assay: Cell cycle arrest in human HCT15 cells assessed as accumulation at G0/G1 phase at 5 uM after 24 hrs using propidium-iodide staining by flow-cytometry (reference value: 37.0 %); format: functional
[3] = tested on: HCT-15; assay: Cell cycle arrest in human HCT15 cells assessed as accumulation at sub-G1 phase at 20 uM after 24 hrs using propidium-iodide staining by flow-cytometry (reference value: 6.5 %); format: functional
[4] = tested on: HCT-15; assay: Cell cycle arrest in human HCT15 cells assessed as accumulation at sub-G1 phase at 5 uM after 24 hrs using propidium-iodide staining by flow-cytometry (reference value: 6.5 %); format: functional
[5] = tested on: HCT-15; assay: Induction of apoptosis in human HCT15 cells assessed as increase in caspase-8 expression at 5 to 20 uM by Western blot analysis; format: functional, cell-based
Method in brief: (§1)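 HCT-15 cells (RPMI, 10% heat-inactivated FBS, antibiotics-antimycotics, 37 C, 5% CO2) exposed to compound. Cells lysed, protein measured by BCA, 30-50 μg per lane resolved on 10% SDS-PAGE and electroblotted to PVDF. Membranes blocked 1 h in 5% nonfat milk/PBST, probed with primary antibodies overnight at 4 C, then HRP anti-mouse IgG 1:1500 for 3 h at room temperature. Detection by ECL; β-actin antibody available.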

[6] = tested on: HCT-15; assay: Cell cycle arrest in human HCT15 cells assessed as accumulation at G2/M phase at 10 uM after 12 hrs using propidium-iodide staining by flow-cytometry (reference value: 15.7 %); format: functional
[7] = tested on: HCT-15; assay: Cytotoxicity against human HCT15 cells assessed as morphological changes with distinct rounded shapes and detachment at 5 to 20 uM by phase-contrast microscopy; format: functional, cell-based; conditions: TDE = time-dependent effect
Method in brief: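 HCT-15 cells treated with 0–20 μM for 12 and 24 h, vehicle-treated controls; morphology examined and photographed under phase-contrast microscope.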

[8] = tested on: HCT-15; assay: Cell cycle arrest in human HCT15 cells assessed as accumulation at G0/G1 phase at 5 uM after 12 hrs using propidium-iodide staining by flow-cytometry (reference value: 44.4 %); format: functional
[9] = tested on: HCT-15; assay: Cell cycle arrest in human HCT15 cells assessed as accumulation at G2/M phase at 5 uM after 24 hrs using propidium-iodide staining by flow-cytometry (reference value: 22.4 %); format: functional
[10] = tested on: HCT-15; assay: Induction of apoptosis in human HCT15 cells assessed as PARP cleavage at 20 uM after 12 to 24 hrs by Western blot analysis; format: functional, cell-based
Method in brief: (§2)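 HCT-15 cells in RPMI/10% FBS exposed to test compound at various concentrations; lysates quantified by BCA, 30–50 μg protein run on 10% SDS-PAGE, transferred to PVDF, blocked 1 h in 5% milk/PBST, primary antibodies overnight at 4 °C, HRP anti-mouse IgG 1:1500 for 3 h at room temperature, ECL detection.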

[11] = tested on: HCT-15; assay: Cell cycle arrest at G0/G1 phase in human HCT15 cells assessed as decrease in c-Myc expression at 5 to 20 uM after 24 hrs by Western blot analysis; format: functional, cell-based; method in brief: as §2
[12] = tested on: Mus musculus; assay: Toxicity in human HCT15 cells xenografted nude BALB/c mouse assessed as body weight changes at 2 to 5 mg/kg, ip administered 3 times a week for 4 weeks measured after 9 to 30 days; format: organism-based, HCT-15; parameters: route intraperitoneal; conditions: in vivo
Method in brief: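 HCT-15 cells (2 × 10^6) were injected subcutaneously into the flank of BALB/c-nu (nu/nu) mice. Dosing began once tumours reached ca. 80 mm3, with mice randomised to groups of five. Compound (2 or 5 mg/kg) in ethanol-cremophor-H2O (0.5:0.5:99) was given ip three times weekly for four weeks. Controls received equal-volume vehicle. Body weight was monitored over the testing period, with tumour measurements over 30 days.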

[13] = tested on: HCT-15; assay: Induction of apoptosis in human HCT15 cells assessed as increase in caspase-3 expression at 5 to 20 uM by Western blot analysis; format: functional, cell-based; method in brief: as §2
[14] = tested on: HCT-15; assay: Cell cycle arrest at M phase in human HCT15 cells assessed as suppression of CDC2 Tyr-15 phosphorylation at 5 to 20 uM after 12 to 24 hrs by Western blot analysis; format: functional, cell-based; method in brief: as §2
[15] = tested on: HCT-15; assay: Induction of apoptosis in human HCT15 cells assessed as increase in caspase-9 expression at 5 to 20 uM by Western blot analysis; format: functional, cell-based; method in brief: as §1
[16] = tested on: HCT-116; assay: Growth inhibition of human HCT116 cells; format: functional, cell-based
Method in brief: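 SRB assay: cells at 5 × 10^4 cells/mL were exposed to a concentration series for 3 days, fixed with 10% TCA and stained with sulforhodamine B. Survival was expressed as % of solvent-treated control and IC50 taken by nonlinear regression of % survival versus concentration. Media held 10% heat-inactivated FBS plus antibiotics: RPMI (HCT-15, HCT 116, HT-29), RPMI with 25 mM HEPES (SW480, SW620), DMEM (MRC-5, Hs68). Cultures were kept at 37 C, 5% CO2.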

[17] = tested on: HCT-15; assay: Cell cycle arrest in human HCT15 cells assessed as accumulation at S phase at 5 uM after 24 hrs using propidium-iodide staining by flow-cytometry (reference value: 34.1 %); format: functional
[18] = tested on: HCT-15; assay: Induction of apoptosis in human HCT15 cells assessed as suppression of procaspase-8 expression at 5 to 20 uM after 12 to 24 hrs by Western blot analysis; format: functional, cell-based; method in brief: as §1
[19] = tested on: HCT-15; assay: Cell cycle arrest in human HCT15 cells assessed as accumulation at S phase at 10 uM after 12 hrs using propidium-iodide staining by flow-cytometry (reference value: 34.7 %); format: functional
[20] = tested on: HCT-15; assay: Cell cycle arrest at […] phase in human HCT15 cells assessed as CDK4 down regulation at 5 to 20 uM after 12 to 24 hrs by Western blot analysis; format: functional, cell-based; method in brief: as §2
[21] = tested on: HCT-15; assay: Cell cycle arrest at G2/M phase in human HCT15 cells assessed as cyclin B1 down regulation at 5 to 20 uM after 12 to 24 hrs by Western blot analysis; format: functional, cell-based; method in brief: as §2
[22] = tested on: HCT-15; assay: Cell cycle arrest in human HCT15 cells assessed as accumulation at G2/M phase at 5 uM after 12 hrs using propidium-iodide staining by flow-cytometry (reference value: 15.7 %); format: functional
[23] = tested on: HCT-15; assay: Cell cycle arrest in human HCT15 cells up to 10 uM after 12 hrs by propidium-iodide staining by flow-cytometry; format: functional, cell-based
[24] = tested on: HCT-15; assay: Cell cycle arrest in human HCT15 cells assessed as accumulation at G2/M phase at 20 uM after 12 hrs using propidium-iodide staining by flow-cytometry (reference value: 15.7 %); format: functional
[25] = tested on: HCT-15; assay: Cell cycle arrest at G2/M phase in human HCT15 cells assessed as cyclin A down regulation at 5 to 20 uM after 12 to 24 hrs by Western blot analysis; format: functional, cell-based; method in brief: as §2
[26] = tested on: HCT-15; assay: Cell cycle arrest in human HCT15 cells assessed as accumulation at S phase at 5 uM after 12 hrs using propidium-iodide staining by flow-cytometry (reference value: 34.7 %); format: functional
[27] = tested on: HCT-15; assay: Cell cycle arrest in human HCT15 cells assessed as accumulation at sub-G1 phase at 20 uM after 12 hrs using propidium-iodide staining by flow-cytometry (reference value: 5.2 %); format: functional

## C[C@H]1CC[C@@]2(OC1)O[C@H]1C[C@H]3[C@@H]4CC[C@@H]5C[C@@H](O[C@@H]6O[C@H](CO)[C@H](O)[C@H](O)[C@H]6O[C@@H]6O[C@H](CO)[C@@H](O)[C@H](O)[C@H]6O)CC[C@]5(C)[C@H]4CC[C@]3(C)[C@H]1[C@@H]2C [TIMOSAPONIN AIII]
[1]
  Activity: 15.3%
[2]
  Activity: 36.4%
[3]
  Activity: 39.7%
[4]
  Activity: 7.2%
[5]
  Activity: Active
[6]
  Activity: 24.2%
[7]
  Activity: tde
[8]
  Activity: 52.2%
[9]
  Activity: 19.4%
[10]
  Activity: Active
[11]
  Activity: Active
[12]
  Activity: Non-toxic
[13]
  Activity: Active
[14]
  Activity: Active
[15]
  Activity: Active
[16]
  pIC50: 5.26
[17]
  Activity: 37%
[18]
  Activity: Active
[19]
  Activity: 18.4%
[20]
  Activity: Active
[21]
  Activity: Active
[22]
  Activity: 20.5%
[23]
  Activity: Active
[24]
  Activity: 41.8%
[25]
  Activity: Active
[26]
  Activity: 22.5%
[27]
  Activity: 41.8%
